Measurements published in ChEMBL document CHEMBL1124721, “Antioxidant-based inhibitors of leukotriene biosynthesis. The discovery of 6-[1-[2-(hydroxymethyl)phenyl]-1-propen-3-yl]-2,3-dihydro-5- benzofuranol, a potent topical antiinflammatory agent” (J Med Chem, 1990).

Key:
[1] = species: Homo sapiens; experiment: Inhibitory activity against production of leukotriene B4 in isolated human polymorphonuclear leukocytes; assay type: functional
Outline: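 Leukotriene biosynthesis in human polymorphonuclear leukocytes was started with calcium ionophore A23187, and LTB₄ was quantified by radioimmunoassay. Inhibition curves came from five-point titrations fitted with a four-parameter algorithm to give IC50. Compounds were generally tested at least in duplicate, with the IC50 reported as the mean of all determinations.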

[2] = Partition coefficient (logP); assay type: physicochemical; conditions: octanol/water
Outline: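 Octanol/water log P was estimated by calculation with commercial software, not measured experimentally.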

[3] = system: Mus musculus; experiment: Tested for ability to inhibit the topical inflammatory response in the topical mouse ear(TME) model; assay type: functional
Outline: (§1)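 Mice received 25 μL on the inner surface of one ear, with five mice per group. Compound was applied in acetone/pyridine/water 97:2:1 together with 200 μg/mL PMA as irritant. Controls received vehicle alone or vehicle with PMA. Solvent was evaporated at room temperature. After 4 h, 6-mm ear punches were weighed wet to measure edema. ED50 came from four-point titrations.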

[4] = system: Mus musculus; experiment: Tested for its ability to inhibit the topical inflammatory response in the topical mouse ear(TME) model; assay type: functional; outline: as §1

| IC50 [1] [nM] | logP [2] | SMILES | ED50 [3] [uM site-1] | ED50 [4] [uM site-1] |
| --- | --- | --- | --- | --- |
| 490 | 2.9 | Oc1cc2c(cc1CNc1ccccc1)OCC2 |  |  |
| 590 | 3.9 | COc1ccc(O)c(CSc2ccccc2)c1 |  |  |
|  |  | COc1ccc2c(c1)c(CC(=O)O)c(C)n2C(=O)c1ccc(Cl)cc1 [INDOMETHACIN] | 0.64 |  |
| 1400 | 3.6 | OCc1ccccc1SCc1cc2c(cc1O)CCCO2 |  |  |
| 1400 | 3.3 | COc1ccc(O)c(COc2ccccc2)c1 |  |  |
| 4100 | 3.5 | CC(=O)c1ccc(NCc2cc3c(cc2O)CCCO3)cc1 | 0.35 |  |
| 1400 | 4.2 | Oc1ccc2c(c1CNc1ccc(F)cc1F)CCCO2 |  |  |
| 1300 | 3.5 | COc1ccc(O)c(CNc2ccc(F)cc2F)c1 |  |  |
| 11000 | 1.9 | OCc1ccccc1NCc1cc2c(cc1O)CCO2 |  |  |
| 1600 | 3.6 | N#Cc1ccc(NCc2cc3c(cc2O)CCCO3)cc1 | 1.61 |  |
| 42000 | 2.2 | OCc1ccccc1NCc1cc2occc2cc1O | 0.44 |  |
| 250 | 4.4 | COc1ccc(O)c(C/C=C/c2ccccc2)c1 | 1.08 |  |
| 190 | 4 | OCc1ccccc1CCCc1cc2c(cc1O)CCO2 |  |  |
| 990 | 2.8 | N#Cc1ccc(NCc2cc3c(cc2O)CCO3)s1 |  |  |
| 11000 | 3.5 | CC(=O)c1ccc(NCc2c(O)ccc3c2CCCO3)cc1 |  |  |
| 120 | 4.3 | COc1ccc(O)c(CCc2ccccc2)c1 |  |  |

| IC50 [1] [nM] | logP [2] | SMILES | ED50 [3] [uM site-1] | ED50 [4] [uM site-1] |
| --- | --- | --- | --- | --- |
| 130 | 3.5 | OCc1ccccc1/C=C/Cc1cc2c(cc1O)CCO2 | 0.74 |  |
| 11000 | 3.3 | Oc1cc2ccoc2cc1CNc1ccccc1 | 0.97 |  |
| 70 | 3.9 | O=Cc1ccccc1/C=C/Cc1cc2c(cc1O)CCO2 |  |  |
| 660 | 3.6 | Oc1cc2c(cc1CNc1ccc(F)cc1F)OCC2 |  |  |
| 1300 | 4.2 | Oc1cc2c(cc1CNc1ccc(F)cc1F)OCCC2 |  |  |
| 21000 | 2.4 | OCc1ccccc1NCc1cc2c(cc1O)CCCO2 | 0.49 |  |
| 1200 | 2.9 | CC(=O)c1ccc(NCc2cc3c(cc2O)CCO3)cc1 | 0.35 |  |
| 440 | 2.8 | N#Cc1cc(NCc2cc3c(cc2O)CCO3)cs1 |  |  |
| 8700 | 2.9 | COc1ccc(O)c(CSc2ccccc2CO)c1 | 0.87 |  |
| 1700 | 3.5 | Oc1cc2c(cc1CNc1ccccc1)OCCC2 | 0.67 |  |
| 440 | 4.2 | CC(=O)c1ccc(SCc2cc3c(cc2O)CCCO3)cc1 |  |  |
| 17000 | 2.4 | OCc1ccccc1NCc1c(O)ccc2c1CCCO2 | 0.6 |  |
| 600 | 4.6 | CCOC(=O)c1ccc(NCc2cc3c(cc2O)CCCO3)cc1 |  |  |
| 2600 | 2.7 | COc1ccc(O)c(CNc2ccc(C#N)s2)c1 |  |  |
| 4700 | 2.8 | COc1ccc(O)c(CNc2ccccc2)c1 |  | 0.61 |
| 60 | 4 | CC(=O)c1ccc(/C=C/Cc2cc3c(cc2O)CCO3)cc1 | 0.54 |  |
